Data reported in PubChem BioAssay AID652011 (Sanford-Burnham Center for Chemical Genomics, 2013).
“And” between values parts separate entries of the source, which are not always exact repeats. Equal entries are not always repeated.

Target: Endothelial PAS domain-containing protein 1 (Homo sapiens) (UniProt Q99814)
Assay: HIF-1a and HIF-2a reporter inhibitors, SAR follow-up, cell-based, luminescence, MIAPaCa-2, 786-0, panel (AID 652011)
Details: MIAPaCa-2/PANC HIF reporter, luciferase luminescence, desferoxamine, overnight, HIF2a PANC, run 1; at 99 µM (top of the series)
Method in brief: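 Probe or stimulus: desferoxamine stimulus; times: overnight seeding and compound exposure, 37 °C, 5% CO2, 10-min detection; signal: One-Glo luciferase luminescence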

Sequence of Endothelial PAS domain-containing protein 1 (Homo sapiens) (Q99814 whole entry, looked up, the tested form may be a part): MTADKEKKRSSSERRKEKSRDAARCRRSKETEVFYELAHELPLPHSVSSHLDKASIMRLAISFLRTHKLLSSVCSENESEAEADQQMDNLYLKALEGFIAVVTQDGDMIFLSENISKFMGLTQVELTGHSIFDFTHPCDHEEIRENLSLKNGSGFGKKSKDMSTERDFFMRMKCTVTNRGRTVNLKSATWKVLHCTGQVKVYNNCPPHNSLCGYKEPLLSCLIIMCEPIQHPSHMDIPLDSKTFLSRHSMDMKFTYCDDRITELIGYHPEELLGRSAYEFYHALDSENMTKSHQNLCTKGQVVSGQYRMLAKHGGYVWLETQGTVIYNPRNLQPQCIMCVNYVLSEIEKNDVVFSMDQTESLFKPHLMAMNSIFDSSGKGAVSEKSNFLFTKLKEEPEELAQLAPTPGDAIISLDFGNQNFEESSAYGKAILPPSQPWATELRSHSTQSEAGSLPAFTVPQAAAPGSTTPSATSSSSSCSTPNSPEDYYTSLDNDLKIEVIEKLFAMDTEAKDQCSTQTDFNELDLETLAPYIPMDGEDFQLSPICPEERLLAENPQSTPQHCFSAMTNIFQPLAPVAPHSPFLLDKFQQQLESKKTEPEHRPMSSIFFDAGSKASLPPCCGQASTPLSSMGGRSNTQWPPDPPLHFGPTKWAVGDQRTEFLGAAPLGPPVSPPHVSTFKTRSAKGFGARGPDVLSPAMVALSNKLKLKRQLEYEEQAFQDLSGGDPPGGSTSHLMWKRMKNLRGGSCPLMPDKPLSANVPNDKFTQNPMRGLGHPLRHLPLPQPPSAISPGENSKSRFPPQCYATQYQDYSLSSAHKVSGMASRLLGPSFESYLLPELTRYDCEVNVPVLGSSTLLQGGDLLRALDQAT

SMILES | inhibition
CNC(=O)CCc1nc(-c2ccc(C)cc2)no1 | 40.9%
CNC(=O)CCc1nc(-c2ccc(C(C)C)cc2)no1 | 24%
CC(C)c1ccc(-c2noc(CCC(=O)NC(C)(C)C)n2)cc1 | 57.4%
CC(C)(C)c1ccc(-c2noc(CCC(=O)Nc3cccnc3)n2)cc1 | 118%
CC(C)(C)c1ccc(-c2noc(CCC(=O)NCc3ccco3)n2)cc1 | 86.1% and 78.5%
CC(C)(C)c1ccc(-c2noc(CCC(=O)N3CCCCC3)n2)cc1 | 103%
CCc1ccc(-c2noc(CCC(=O)NC(C)(C)C)n2)cc1 | -42.9%
CCNC(=O)CCc1nc(-c2ccc(C(C)(C)C)cc2)no1 | 17.6% and 9.6%
CNC(=O)CCc1nc(-c2ccc(Cl)cc2)no1 | 13.4%
COc1cccc(NC(=O)CCc2nc(-c3ccc(C(C)(C)C)cc3)no2)c1 | 118%
CC(C)c1ccc(-c2noc(CCC(=O)NC3CC3)n2)cc1 | -39.8%
CC(C)(C)c1ccc(-c2noc(CCC(=O)NCC3CCCO3)n2)cc1 (stereo not given) | 53.5%
CC(C)(C)c1ccc(-c2noc(CCC(=O)NC3CCC3)n2)cc1 | 108%
CCOc1ccc(-c2noc(CCC(=O)O)n2)cc1 | 109%
CCc1ccc(-c2noc(CCC(=O)NC(C)CC)n2)cc1 (stereo not given) | -89.5%
CCNC(=O)CCc1nc(-c2ccccc2)no1 | 21.2%
CCC(C)NC(=O)CCc1nc(-c2ccc(C(C)C)cc2)no1 (stereo not given) | 12.1%
CC(C)NC(=O)CCc1nc(-c2ccc(C(C)(C)C)cc2)no1 | 80.3%
CCNC(=O)CCc1nc(-c2ccccc2C)no1 | 27.8%
CCN(CC)C(=O)CCc1nc(-c2ccc(C(C)(C)C)cc2)no1 | 44.3% and 43.4%
C=CCNC(=O)CCc1nc(-c2ccc(C(C)(C)C)cc2)no1 | 56.7%
CCCCc1ccc(-c2noc(CCC(=O)NC3CC3)n2)cc1 | -40.8%
CCNC(=O)CCc1nc(-c2cccc(F)c2)no1 | 19.4%
COc1ccccc1NC(=O)CCc1nc(-c2ccc(C(C)(C)C)cc2)no1 | 115%
CC(C)(C)c1ccc(-c2noc(CCC(N)=O)n2)cc1 | 115% and 99.9%
CC(C)(C)c1ccc(-c2noc(CCC(=O)Nc3cccc([N+](=O)[O-])c3)n2)cc1 | 89.8%
COC(=O)CCc1nc(-c2ccc(C(C)(C)C)cc2)no1 | 123%
CCNC(=O)CCc1nc(-c2cccc(OC)c2)no1 | 27.9%
CCNC(=O)CCc1nc(-c2ccc(CC)cc2)no1 | -29.7%
CCc1ccc(-c2noc(CCC(=O)NC3CC3)n2)cc1 | -19.4%
